Assay outcomes (PubChem BioAssay)
Compounds with a hit are over-represented: about 1.5% of the library has one in this group of screens.
TPT1 inhibitor = inhibitors of Candida albicans tRNA 2'-phosphotransferase TPT1; recombinant caTPT1, FP RNA substrate dephosphorylation; inhibition, % at 5 µM; 300,000 tested, 0.81% active;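 active = inhibition above the mean of all tested compounds plus 3 SD, set per screening campaign, cut at about 24% in these data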
Rpn11 block = Rpn11 (human) deubiquitinase inhibition | 360,000 tested, 0.59% active | human 26S proteasome, Ub4-pepOG fluorescence polarization; 20S core pre-blocked with epoxomicin | calls only at 20 µM | O00487;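 active = inhibition at 20 µM, scaled to each plate's controls, above about 33%, limit read from the data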
Target sequence (O00487 whole entry, looked up): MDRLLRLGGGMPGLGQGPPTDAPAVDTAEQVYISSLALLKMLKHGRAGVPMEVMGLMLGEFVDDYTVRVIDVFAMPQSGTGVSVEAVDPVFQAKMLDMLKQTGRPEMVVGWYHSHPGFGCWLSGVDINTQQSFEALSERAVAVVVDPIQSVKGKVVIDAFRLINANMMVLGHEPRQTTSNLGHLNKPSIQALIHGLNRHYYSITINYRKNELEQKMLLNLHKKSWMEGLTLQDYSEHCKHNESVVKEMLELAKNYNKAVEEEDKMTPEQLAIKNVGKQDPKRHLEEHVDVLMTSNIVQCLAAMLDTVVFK
HNF4A DNA FP = change in binding of human HNF4 alpha to DNA | P41235 | HNF4a-FITC DNA binding, fluorescence polarization, 1 h | 360,000 tested, 0.3% active | activity change, % at 10 µM; in the data active = activity change above about 30%, passing the limit was not always enough
CSN inh = blocks human CSN-mediated cullin deneddylation; Q92905; Purified CSN, SCF-Nedd8-OG deneddylation, fluorescence polarization; inhibition, % at 12.5 µM; 360,000 tested, 0.38% active; AID 651999;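 active = pattern-corrected inhibition above about 35%, with an unprinted fluorescence ratio check between 0.5 and 1.5, limit read from the data, passing the limit was not always enough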
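Assay system: purified human Csn5 enzyme expressed in HEK293T cells; Input: 0.24 nM Csn5 enzyme, final concentration; Reagent: 10 nM SCFSkp2-Nedd8OG; Compound dosing: 12.5 µM single point; Times: reaction 90 min, room temperature; Technique: fluorescence polarization readout.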
Rpn11 inh conf = Rpn11 inhibition confirmation, single concentration; shares compounds with Rpn11 block; purified human 26S proteasome, Ub4-pepOG fluorescence polarization; proteasome pretreated with epoxomicin; inhibition, % at 20 µM; 1,900 tested, 29% active; AID 602318
MMP-2 counter-1 = counter-screen for RPN11 inhibitors: inhibition of human MMP-2; shares compounds with Rpn11 block; recombinant MMP-2, FRET peptide cleavage fluorescence; inhibition, % at 20 µM; 1,900 tested, 4% active; AID 602330;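 also: human MMP-2 activated beforehand with APMA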
Thrombin FP = blocks bovine thrombin, flagging nonselective RPN11 hits; bovine thrombin cleavage of Ub4-pepOG, fluorescence polarization; shares compounds with Rpn11 block; 1,900 tested, 13% active; AID 602333; inhibition, % at 20 µM;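 active = mean inhibition at least 40% at 20 µM, or signal 3 deviations below plate average, so some actives read negative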
CSN5 deneddyl = Csn5 (human) deneddylation inhibition, single-concentration validation | Csn5 deneddylation of SCF-Nedd8OG, fluorescence polarization, 90 min | 540 tested, 62% active | inhibition, % at 16.6 µM | shares compounds with CSN inh; in the data active = inhibition above about 50%
MMP-2 counter-2 = counter-screen for CSN deneddylation inhibitors: human MMP-2 inhibition; shares compounds with CSN inh; recombinant MMP-2, FRET substrate fluorescence, 60 min; inhibition, % at 16.6 µM; 540 tested, 33% active;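 active = corrected plate-normalized z-score of 5 or more, or -5 or less, or inhibition of 15% or more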
Thrombin cntr = counter-screen for CSN deneddylation inhibitors: bovine thrombin inhibition; bovine thrombin cleavage of Ub4-pepOG, fluorescence polarization; shares compounds with CSN inh; 540 tested, 49% active; AID 720656; inhibition, % at 16.6 µM;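 active = inhibition at or above a set limit, with a fluorescence interference ratio between 0.5 and a set maximum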
Numbers stand for hits. Rule as the data show it, unless noted: active = inhibition above about 40%; inactive = the rest.

How did COc1cc([N+](=O)[O-])cc(/C=C2/SC(=S)N(Cc3ccccc3)C2=O)c1O do in these assays?
TPT1 inhibitor: inactive; Rpn11 block: active; HNF4A DNA FP: 42.1; CSN inh: 39.5; Rpn11 inh conf: 64.1; MMP-2 counter-1: 55.0; Thrombin FP: inactive; MMP-2 counter-2: inactive; Thrombin cntr: 43.6

Results for CC(=O)c1ccc(NC(=O)COC(=O)c2ccc(F)cc2F)cc1 ?
TPT1 inhibitor: inactive; Rpn11 block: inactive; HNF4A DNA FP: inactive; CSN inh: inactive

How did CCOC(=O)c1sc2nc3c(SCC(=O)O)cc(C(=O)c4ccccc4O)cn3c(=O)c2c1C do in these assays?
TPT1 inhibitor: inactive; Rpn11 block: active; HNF4A DNA FP: inactive; CSN inh: 47.3; Rpn11 inh conf: 44.5; MMP-2 counter-1: inactive; Thrombin FP: active; CSN5 deneddyl: 109.1; MMP-2 counter-2: 22.1; Thrombin cntr: inactive

What do the screens show for `COC(=O)c1ccc(NC(=O)c2ccc(NC(=O)c3ccco3)cc2)cc1`?
TPT1 inhibitor: inactive; Rpn11 block: active; HNF4A DNA FP: 102.3; CSN inh: 67.1; Rpn11 inh conf: 84.9; MMP-2 counter-1: inactive; Thrombin FP: inactive; CSN5 deneddyl: 103.9; MMP-2 counter-2: inactive; Thrombin cntr: inactive

How did COc1ccc(CCn2c(N)c(C(=O)NCc3ccco3)c3nc4ccccc4nc32)cc1OC do in these assays?
TPT1 inhibitor: inactive; Rpn11 block: active; HNF4A DNA FP: inactive; CSN inh: 38.0; Rpn11 inh conf: inactive; MMP-2 counter-1: inactive; Thrombin FP: inactive; CSN5 deneddyl: 96.4; MMP-2 counter-2: inactive; Thrombin cntr: inactive

What do the screens show for `COc1ccc(NC(=O)CCCN2C(=O)/C(=C\c3ccco3)SC2=S)cc1`?
TPT1 inhibitor: inactive; Rpn11 block: inactive; HNF4A DNA FP: inactive; CSN inh: inactive

How did O=C(CCCN1C(=O)/C(=C/c2ccco2)SC1=S)Nc1cccc(C(=O)O)c1 do in these assays?
TPT1 inhibitor: inactive; Rpn11 block: active; HNF4A DNA FP: inactive; CSN inh: 44.8; Rpn11 inh conf: inactive; MMP-2 counter-1: 45.4; Thrombin FP: inactive; CSN5 deneddyl: 80.0; MMP-2 counter-2: 25.1; Thrombin cntr: inactive

How did O=C1Nc2ccccc2CCc2ccccc21 do in these assays?
Rpn11 block: inactive; HNF4A DNA FP: inactive; CSN inh: inactive

How did CCCc1nc2ccc(C)cn2c1Cc1ccc(OC)cc1C do in these assays?
Rpn11 block: inactive; HNF4A DNA FP: inactive; CSN inh: inactive

Results for CS(=O)(=O)C1=NSC2=NC(=O)/C(=C\c3cccn3-c3ccc(Cl)cc3)C(=N)N21 ?
TPT1 inhibitor: inactive; Rpn11 block: active; HNF4A DNA FP: inactive; CSN inh: 99.9; Rpn11 inh conf: 76.5; MMP-2 counter-1: inactive; Thrombin FP: 120.2; CSN5 deneddyl: inactive; MMP-2 counter-2: 25.8; Thrombin cntr: 49.6

What do the screens show for `CN(C)CCNc1cccc2sc3ccc(O)cc3c(=O)c12`?
Rpn11 block: inactive; HNF4A DNA FP: inactive; CSN inh: inactive

Results for CCCc1nn2c(N)c(/C=C3\C=Nc4ccccc43)c(=O)nc2s1 ?
TPT1 inhibitor: inactive; Rpn11 block: inactive; HNF4A DNA FP: inactive; CSN inh: inactive
